# Data published in ChEMBL document CHEMBL1629653, “CMY-31 and CMY-36 cephalosporinases encoded by ColE1-like plasmids” (Antimicrob Agents Chemother, 2009).
# Assays:
# [1] = substrate: O=C(Cc1cccs1)N[C@@H]1C(=O)N2C(C(=O)[O-])=C(C[n+]3ccccc3)CS[C@H]12; conditions: Salmonella enterica subsp. enterica serovar Newport; AM17274
# [2] = substrate: O=C(Cc1cccs1)N[C@@H]1C(=O)N2C(C(=O)O)=C(/C=C/c3ccc([N+](=O)[O-])cc3[N+](=O)[O-])CS[C@H]12; conditions: Salmonella enterica subsp. enterica serovar Newport; AM17274
# [3] = substrate: CO/N=C(\C(=O)N[C@@H]1C(=O)N2C(C(=O)O)=C(COC(C)=O)CS[C@H]12)c1csc(N)n1; conditions: Salmonella enterica subsp. enterica serovar Newport; AM17274
# [4] = substrate: CC1(C)S[C@@H]2[C@H](NC(=O)Cc3ccccc3)C(=O)N2[C@H]1C(=O)O; conditions: Salmonella enterica subsp. enterica serovar Newport; AM17274
# [5] = substrate: O=C(Cc1cccs1)N[C@@H]1C(=O)N2C(C(=O)[O-])=C(C[n+]3ccccc3)CS[C@H]12; conditions: Salmonella enterica subsp. enterica serovar Newport; AM17274; remark: listed apart in the source
# [6] = substrate: O=C(Cc1cccs1)N[C@@H]1C(=O)N2C(C(=O)O)=C(/C=C/c3ccc([N+](=O)[O-])cc3[N+](=O)[O-])CS[C@H]12; conditions: Salmonella enterica subsp. enterica serovar Newport; AM17274; remark: listed apart in the source
# [7] = substrate: CC1(C)S[C@@H]2[C@H](NC(=O)Cc3ccccc3)C(=O)N2[C@H]1C(=O)O; conditions: Salmonella enterica subsp. enterica serovar Newport; AM17274; remark: listed apart in the source
# [8] = substrate: O=C(Cc1cccs1)N[C@@H]1C(=O)N2C(C(=O)[O-])=C(C[n+]3ccccc3)CS[C@H]12; test: (§1) Activity of Klebsiella pneumoniae HP205 cephalosporinase CMY-36 by spectrophotometry
# Method in brief: (§2)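 CMY β-lactamases purified from sonicated, ultracentrifuge-clarified extracts of E. coli DH5α clones (pB-cmy36, pB-cmy2) by Q- then S-Sepharose ion exchange (>90% pure by SDS-PAGE); steady-state hydrolysis kinetics measured spectrophotometrically, CMY-2 run in parallel.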
# [9] = substrate: O=C(Cc1cccs1)N[C@@H]1C(=O)N2C(C(=O)O)=C(/C=C/c3ccc([N+](=O)[O-])cc3[N+](=O)[O-])CS[C@H]12; test: as §1
# Method in brief: as §2
# [10] = substrate: CO/N=C(\C(=O)N[C@@H]1C(=O)N2C(C(=O)O)=C(COC(C)=O)CS[C@H]12)c1csc(N)n1; test: as §1
# Method in brief: as §2
# [11] = substrate: CC1(C)S[C@@H]2[C@H](NC(=O)Cc3ccccc3)C(=O)N2[C@H]1C(=O)O; test: as §1
# Method in brief: as §2
# [12] = substrate: O=C(Cc1cccs1)N[C@@H]1C(=O)N2C(C(=O)[O-])=C(C[n+]3ccccc3)CS[C@H]12; test: (§3) Ratio of Kcat to Km for Klebsiella pneumoniae cephalosporinase CMY-36 by spectrophotometry
# Method in brief: as §2
# [13] = substrate: O=C(Cc1cccs1)N[C@@H]1C(=O)N2C(C(=O)O)=C(/C=C/c3ccc([N+](=O)[O-])cc3[N+](=O)[O-])CS[C@H]12; test: as §3
# Method in brief: as §2
# [14] = substrate: CC1(C)S[C@@H]2[C@H](NC(=O)Cc3ccccc3)C(=O)N2[C@H]1C(=O)O; test: as §3
# Method in brief: as §2
Protein,kcat [1],Km [2],kcat [2],kcat [3],Km [4],kcat [4],kcat/Km [5],kcat/Km [6],kcat/Km [7],Km [8],kcat [8],Km [9],kcat [9],kcat [10],Km [11],kcat [11],kcat/Km [12],kcat/Km [13],kcat/Km [14]
"Efflux transporter (Salmonella newport), Q3S5C3 (protein) MSWIVLLIAGLLEVVWAIGLKYTHGFTRLTPSIITIAAMIVSIAMLSWAMRTLPVGTAYAVWTGIGAVGAAITGILLLGESASPARLLSLGLIVAGIIGLKLSTH",310 s⁻¹,10 µM,960 s⁻¹,< 0.01 s⁻¹,0.3 µM,7.7 s⁻¹,2.1e+06 M⁻¹ s⁻¹,9.6e+07 M⁻¹ s⁻¹,2.57e+07 M⁻¹ s⁻¹,,,,,,,,,,
"Class C beta-lactamase CMY-36 (Klebsiella pneumoniae), Q48435 (protein) MMKKSLCCALLLTASFSTFAAAKTEQQIADIVNRTITPLMQEQAIPGMAVAVIYQGKPYYFTWGKADIANNHPVTQQTLFELGSVSKTFNGVLGGDCIARGEIKLSDPVTKYWPELTGKQWQGIRLLHLATYTAGGLPLQIPDDVRDKAALLHFYQNWQPQWTPGAKRLYANSSIGLFGALAVKPSGMSYEEAMTRRVLQPLKLAHTWITVPENEQKDYAWGYREGKPVHVSPGQLDAEAYGVKSSVIDMARWVQANMDASHVQEKTLQQGIALAQSRYWRIGDMYQGLGWEMLNWPLKADSIINGSDSKVALAALPAVEVNPPAPAVKASWVHKTGSTGGFGSYVAFVPEKNLGIVMLANKSYPNPVRVEAAWRILEKLQ",,,,,,,,,,150 µM,360 s⁻¹,7.3 µM,910 s⁻¹,< 0.01 s⁻¹,0.3 µM,9.1 s⁻¹,2.4e+06 M⁻¹ s⁻¹,1.25e+08 M⁻¹ s⁻¹,3.03e+07 M⁻¹ s⁻¹
